The target of assay [1] is T1, 5-hydroxytryptamine receptor 1A (Rattus norvegicus, UniProt P19327).
T1 sequence (P19327 whole entry): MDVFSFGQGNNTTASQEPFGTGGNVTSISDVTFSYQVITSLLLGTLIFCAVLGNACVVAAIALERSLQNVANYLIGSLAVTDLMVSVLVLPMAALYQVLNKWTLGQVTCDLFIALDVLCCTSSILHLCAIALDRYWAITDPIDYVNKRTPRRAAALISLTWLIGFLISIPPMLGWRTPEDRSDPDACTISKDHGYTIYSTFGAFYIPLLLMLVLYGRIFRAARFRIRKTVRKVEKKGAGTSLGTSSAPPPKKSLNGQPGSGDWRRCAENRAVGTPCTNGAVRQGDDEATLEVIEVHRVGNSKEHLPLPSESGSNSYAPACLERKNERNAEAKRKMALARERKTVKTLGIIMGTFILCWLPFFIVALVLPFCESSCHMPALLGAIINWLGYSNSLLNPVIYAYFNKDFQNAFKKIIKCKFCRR
Briefly: Antagonist activity against rat hippocampal tissue 5-hydroxytryptamine 1A receptor. It counts as functional, tissue-based, Hippocampus.

The target of assay [2] is Serotonin 2 (5-HT2) receptor (Rattus norvegicus, UniProt P30994+P08909+P14842). In words: Inhibitory activity against rat cortical 5-hydroxytryptamine 2 receptor. It counts as protein assay. In short, it runs like this: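 Cortical membranes from male Sprague–Dawley rats, incubated 15 min at 37 °C in 50 mM Tris pH 7.6 with 1.0 nM [3H]ketanserin and a range of drug concentrations. Nonspecific binding defined with 100 μM methysergide. Run by filtration and counting.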

Assay [3] addresses D(2) dopamine receptor (Rattus norvegicus, UniProt P61169). Briefly: Inhibitory activity against rat limbic tissue Dopamine receptor D2. The assay is classed as tissue-based, Limbic system. In short, it runs like this: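 Rat limbic membranes, handled as in the 5-HT2 assay: 15 min at 37 °C, 50 mM Tris pH 7.6, drug concentration range. 30 nM ketanserin in all tubes to block 5-HT2 sites. Nonspecific binding defined with 10 μM sulpiride. Filtration and counting.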

Assay [4] concerns the target D(2) dopamine receptor (Rattus norvegicus) (UniProt P61169). In words: Inhibitory activity against rat limbic tissue Dopamine receptor D2 at 1 uM concentration. It counts as tissue-based. To be noted: Limbic system.
Assay [5] has as its system Rattus norvegicus. Briefly: Induction of serotonin syndrome against male Sprague-Dawley CD rats following ip administration of the compound. The assay is classed as functional. Summed up: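 Male Sprague–Dawley CD rats (150–250 g), group-housed and acclimated 1 week, given compound or vehicle ip, 8 per group. Forepaw treading, head weaving, tremor, hindlimb abduction, flat body posture and Straub tail each rated 0–3 (maximum 18) over the first 15 min. ED50 by nonlinear regression with inverse prediction.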

Assay [6] deals with Rattus norvegicus. Briefly: Antagonistic activity against […] induced serotonin syndrome against male Sprague-Dawley CD rats following ip administration of the compound. The assay is classed as functional. Summed up:
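Rats were dosed ip with compound or vehicle (male Sprague–Dawley CD, 150–250 g, 8 per group), then challenged with 8-OH-DPAT 3 mg/kg ip. The six serotonin-syndrome behaviours were each rated 0–3 for a further 15 min. ED50 by nonlinear regression with inverse prediction.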

Assay [7] deals with Rattus norvegicus. Briefly: Antagonistic activity against quipazine induced head shakes against male Sprague-Dawley CD rats following ip administration of the compound. It counts as functional. In short, it runs like this: (§1)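 Male Sprague–Dawley CD rats (200–300 g), 8 per treatment, given compound or vehicle ip 30 min before quipazine 2.5 mg/kg ip or DOI 1.0 mg/kg ip. Rhythmic radial head shakes counted for 30 min after agonist. ED50 by nonlinear regression with inverse prediction.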

For assay [8], the system named is Rattus norvegicus. In words: Antagonistic activity antagonist DOI induced head shakes against male Sprague-Dawley CD rats following ip administration of the compound. It counts as functional. In short, it runs like this: as §1
For assay [9], the target named is T2, 5-hydroxytryptamine receptor 1A (Rattus norvegicus) (UniProt P19327).
T2 sequence (whole entry): T1 sequence (P19327 whole entry)
In words: Inhibitory activity against 5-hydroxytryptamine 1A receptor of rat hippocampal tissue at 0.1 uM. To be noted: Hippocampus.

Assay [10] has as its target D(2) dopamine receptor (Rattus norvegicus) (UniProt P61169). Briefly: Inhibitory activity against Dopamine receptor D2 of rat limbic tissue at 1 uM. It counts as tissue-based. To be noted: Limbic system.
For assay [11], the target named is T2, 5-hydroxytryptamine receptor 1A (Rattus norvegicus). In words: Inhibitory activity against rat hippocampal tissue 5-hydroxytryptamine 1A receptor at 0.1 uM concentration. The assay is classed as tissue-based. The note with it: Hippocampus.
Assay [12] addresses T1, 5-hydroxytryptamine receptor 1A. Briefly: Inhibitory activity against 5-hydroxytryptamine 1A receptor of rat hippocampal tissue. The assay is classed as tissue-based, Hippocampus. In short, it runs like this:
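Rat hippocampal membranes from male Sprague–Dawley rats (150–250 g), preincubated 10 min at 37 °C to remove endogenous 5-HT. Used at 0.4–0.6 mg protein with 1.5–1.8 nM [3H]8-OH-DPAT and a range of drug concentrations, 10 min at 37 °C, in 50 mM Tris pH 7.7 with 0.1% ascorbate, 10 μM pargyline and 4 mM CaCl2. Nonspecific binding defined with 1 μM 5-HT. Filtration, scintillation counting. Ki from duplicate assays, 95% CI.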

Assay [13] deals with T2, 5-hydroxytryptamine receptor 1A (Rattus norvegicus). Briefly: Inhibitory activity against rat hippocampal tissue 5-hydroxytryptamine 1A receptor at 1 uM concentration. It counts as tissue-based. To be noted: Hippocampus.

Chain of D(2) dopamine receptor (P61169 whole entry): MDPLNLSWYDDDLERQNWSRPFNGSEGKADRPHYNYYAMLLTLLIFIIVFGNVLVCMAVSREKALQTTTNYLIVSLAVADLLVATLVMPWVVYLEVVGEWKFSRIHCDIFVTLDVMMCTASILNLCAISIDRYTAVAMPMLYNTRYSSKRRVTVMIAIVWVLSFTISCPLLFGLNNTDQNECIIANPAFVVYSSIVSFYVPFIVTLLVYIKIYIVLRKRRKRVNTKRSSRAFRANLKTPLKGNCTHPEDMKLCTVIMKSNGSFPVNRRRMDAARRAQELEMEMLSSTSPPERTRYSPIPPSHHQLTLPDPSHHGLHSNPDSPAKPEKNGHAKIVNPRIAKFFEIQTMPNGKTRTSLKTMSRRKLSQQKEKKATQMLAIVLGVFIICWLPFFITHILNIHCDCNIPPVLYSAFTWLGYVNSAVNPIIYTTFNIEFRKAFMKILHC
Chain of D(2) dopamine receptor (Rattus norvegicus) (P61169 whole entry): as above

For `COc1ccccc1N1CCN(CCCOC(=O)C23C[C@H]4C[C@@H](C2)C[C@@H](C3)C4)CC1.Cl.Cl`, the Ki in [1] was 8.5 nM; in [2], 180 nM; in assay [3] it was 35 nM.
Molecule `COc1ccccc1N1CCN(CCCNC(=O)CC23C[C@H]4C[C@@H](C2)C[C@](C)(C4)C3)CC1` came in with a Ki in assay [1] of 4.4 nM. Besides, the inhibition in [4] stood at 79%.
For `O=C(N[C@@H](Cc1ccccc1)CN1CCN(c2ncccn2)CC1)C12C[C@H]3C[C@@H](C1)C[C@@H](C2)C3`, the results for the Ki in assay [1], in assay [2] and in [3] were 1 nM, 1360 nM and 1690 nM, respectively.
For `COc1ccccc1N1CCN(CCCNC(=O)NC23C[C@H]4C[C@@H](C2)C[C@@H](C3)C4)CC1.Cl.Cl`, in that order: 1 nM, 348 nM and 176 nM.
As to `COc1ccccc1N1CCN(CCCNC(=O)C23C[C@H]4C[C@@H](C2)C[C@@H](C3)C4)CC1.Cl.Cl`, the Ki in assay [1] was 1 nM; in [2], 75 nM; in assay [3] it was 200 nM. Further, the ED50 in [5] was determined as 9 mg/kg; in [6], 5.8 mg/kg; in [7], 4.5 mg/kg; in [8], 4.4 mg/kg.
In assay [9], `O=C(OCCCN1CCN(c2ncccn2)CC1)C12CC3C[C@@H](C[C@H]1C3)C2` had an inhibition of 12%.
On the same count and under the same terms, then `C[C@@H](CN1CCN(Cc2ccccc2)CC1)NC(=O)C12C[C@H]3C[C@@H](C1)C[C@@H](C2)C3`, with 0%.
As for `Cl.Cl.O=C(N[C@H](Cc1ccccc1)CN1CCN(Cc2ccccc2)CC1)C12C[C@H]3C[C@@H](C1)C[C@@H](C2)C3`, the inhibition constant (Ki) amounted to 2.3 nM in [1], 722 nM in assay [2] and 1400 nM in [3].
Consider `COc1ccccc1N1CCN(CCCNC(=O)C23CC4C[C@@H](C[C@H]2C4)C3)CC1.Cl.Cl`, for which the values for the Ki in [1] and in assay [2] were 3.3 nM and 43.5 nM, respectively. Moreover, in assay [4], the inhibition amounted to 72%.
For the molecule `COc1ccccc1N1CCN(CCNC(=O)NC23C[C@H]4C[C@@H](C2)C[C@@H](C3)C4)CC1`, the values for the Ki in [1] and in [2] were 9 nM and 38 nM, respectively. The molecule also showed an inhibition in assay [4] of 94%.
For the molecule `O=C(N[C@H](Cc1ccccc1)CN1CCN(c2ncccn2)CC1)C12C[C@H]3C[C@@H](C1)C[C@@H](C2)C3`, the Ki in [1] was found to be 0.43 nM; in assay [2] it was 395 nM; in assay [3], 20 nM.
For `O=C(NCCCN1CCN(c2ncccn2)CC1)NC12CC3CC(CC1C3)C2`, the values for the inhibition in assay [10] and in assay [9] were 6% and 69%, respectively.
Consider `O=C(OCCCN1CCN(c2cncc(Cl)n2)CC1)C12C[C@H]3C[C@@H](C1)C[C@@H](C2)C3`, for which the inhibition in [11] amounted to 5%.
Consider `Cl.Cl.O=C(NCCCN1CCN(c2ncccn2)CC1)NC12C[C@H]3C[C@@H](C1)C[C@@H](C2)C3`, for which the values for the Ki in assay [1], in [2] and in [3] were 7 nM, 1600 nM and over 10000 nM, respectively.
With `Cl.Cl.O=C(NCCN1CCN(c2ncccn2)CC1)C12C[C@H]3C[C@@H](C1)C[C@@H](C2)C3`, the Ki in assay [12] is 1 nM; in assay [2], 73 nM; in [3] it was 166 nM. Moreover, the ED50 in assay [5] is 12.9 mg/kg; in assay [6], 2.2 mg/kg; in [7], 0.6 mg/kg; in assay [8], 1.8 mg/kg.
Consider `COc1ccccc1N1CCN(CCOC(=O)C23C[C@H]4C[C@@H](C2)C[C@@H](C3)C4)CC1.Cl.Cl`, for which the values for the inhibition constant (Ki) in [1], in assay [2] and in [3] were 2.5 nM, 712 nM and 13.5 nM, respectively.
In the case of `COc1ccccc1N1CCN(CCNC(=O)C23CC4C[C@@H](C[C@H]2C4)C3)CC1.Cl.Cl`, the Ki was 0.24 nM in [1] and 8.2 nM in assay [2]. Besides, the inhibition in assay [4] is 100%.
`Cc1cccc(N2CCN(C[C@@H](C)NC(=O)C34C[C@H]5C[C@@H](C3)C[C@@H](C4)C5)CC2)c1C`: the inhibition in [9] was 0%.
With `COc1ccccc1N1CCN(C(=O)NC23C[C@H]4C[C@@H](C2)C[C@@H](C3)C4)CC1`, the inhibition in assay [13] is 0%.
Consider `O=C(NC12C[C@H]3C[C@@H](C1)C[C@@H](C2)C3)OCCN1CCN(c2ncccn2)CC1`, for which the inhibition in assay [9] stood at 34%.
In the case of `COc1ccccc1N1CCN(CCNC(=O)CC23C[C@H]4C[C@@H](C2)C[C@](C)(C4)C3)CC1`, the Ki in assay [1] was 11 nM. In [4], this molecule showed an inhibition of 70%.
In the case of `Cl.Cl.O=C(N[C@@H](Cc1ccccc1)CN1CCN(Cc2ccccc2)CC1)C12C[C@H]3C[C@@H](C1)C[C@@H](C2)C3`, the Ki worked out at 0.7 nM in assay [1], 1890 nM in assay [2] and 3390 nM in [3].
As to `COc1ccccc1N1CCN(CCC(=O)NC23C[C@H]4C[C@@H](C2)C[C@@H](C3)C4)CC1.Cl.Cl`, the inhibitory constant (Ki) in [1] was found to be 9 nM; in assay [2], 77 nM; in [3], 93 nM.
With `Cl.Cl.O=C(OCCN1CCN(c2ncccn2)CC1)C12C[C@H]3C[C@@H](C1)C[C@@H](C2)C3`, the Ki in assay [1] was found to be 8.5 nM; in assay [2] it was 2180 nM; in assay [3], 708 nM.
Molecule `Cc1cccc(N2CCN(C[C@H](C)NC(=O)C34C[C@H]5C[C@@H](C3)C[C@@H](C4)C5)CC2)c1C` displayed an inhibition in assay [9] of 0%.

Usually Ki stands for the dissociation constant of the complex between target and ligand, obtained from inhibition or displacement. A higher Ki goes with weaker binding. As a reminder, the inhibition is the change of the read-out against control, counted positive when it falls. High values mean a response far below the control, low ones a response near the control. In general, ED50 refers to the dose at which the effect has come halfway, by size or by number of responders. Lower therefore signals greater potency.

The values above are taken from ChEMBL document CHEMBL1132497, “Synthesis and SAR of adatanserin: novel adamantyl aryl- and heteroarylpiperazines with dual serotonin 5-HT(1A) and 5-HT(2) activity as potential anxiolytic and antidepressant agents” (J Med Chem, 1999).
